These results are taken from ChEMBL document CHEMBL1250485, “Synthesis and activity of endomorphin-2 and morphiceptin analogues with proline surrogates in position 2” (Eur J Med Chem, 2010).

By inhibition is commonly meant how much of the control response was suppressed. In general, pIC50 refers to the negative decadic logarithm of the IC50, by convention in mol/L.

pIC50: −log10 of the molar value. Where a SMILES comes first, the peptide text is derived from it. [ ]: non-standard residue; d: D form. d(β3hP) = O=C(O)C[C@H]1CCCN1; β3hP = O=C(O)C[C@@H]1CCCN1

Holding throughout (type): functional, tissue-based
Assay [1] concerns the target Delta-type opioid receptor (Mus musculus) (UniProt P32300). Put plainly: Agonist activity at delta opioid receptor in mouse vas deferens assessed as inhibition of electrically-stimulated muscle contraction at 1 uM.
The target in the next assay is Mu-type opioid receptor (Cavia porcellus, UniProt P97266). Put plainly: Agonist activity at mu opioid receptor in guinea pig ileum assessed as inhibition of electrically-stimulated muscle contraction. Summed up: (§1)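 Isolated tissue bioassays used MVD for line 1 and GPI/LMMP for […]. IC50 is the mean of at least four experiments, obtained by nonlinear least-squares fitting to the Hill equation.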
Mu-type opioid receptor, sequence (P97266 whole entry): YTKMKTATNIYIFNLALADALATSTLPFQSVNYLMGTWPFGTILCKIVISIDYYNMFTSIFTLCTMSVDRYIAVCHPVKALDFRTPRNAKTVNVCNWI

Assay [2] has as its target Delta-type opioid receptor (Mus musculus, UniProt P32300). Put plainly: Agonist activity at delta opioid receptor in mouse vas deferens assessed as inhibition of electrically-stimulated muscle contraction. Summed up: as §1

Delta-type opioid receptor, sequence (P32300 whole entry): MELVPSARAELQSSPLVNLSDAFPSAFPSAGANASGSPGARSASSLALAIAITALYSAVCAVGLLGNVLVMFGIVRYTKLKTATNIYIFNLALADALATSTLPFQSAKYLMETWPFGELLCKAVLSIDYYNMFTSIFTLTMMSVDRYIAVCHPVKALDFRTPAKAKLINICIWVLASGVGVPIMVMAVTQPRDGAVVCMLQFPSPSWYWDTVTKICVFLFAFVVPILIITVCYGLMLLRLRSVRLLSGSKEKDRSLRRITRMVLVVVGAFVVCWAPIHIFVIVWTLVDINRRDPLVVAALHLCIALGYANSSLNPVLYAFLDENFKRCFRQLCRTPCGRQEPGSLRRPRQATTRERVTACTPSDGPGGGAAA
Delta-type opioid receptor (Mus musculus), sequence (P32300 whole entry): as above

For the molecule `NC(=O)[C@H](Cc1ccccc1)NC(=O)[C@H](Cc1ccccc1)NS(=O)(=O)C[C@H]1CCCN1C(=O)[C@@H](N)Cc1ccc(O)cc1`, the inhibition in assay [1] came out at 36%. The pIC50 at Mu-type opioid receptor is 5.57.
For `NC(=O)[C@H](Cc1ccccc1)NC(=O)[C@H](Cc1ccccc1)NC(=O)C[C@@H]1CCCN1C(=O)[C@@H](N)Cc1ccc(O)cc1`, the figures for the negative-log IC50 (pIC50) (in assay [2]; at Mu-type opioid receptor) were 5.89 and 6.59, respectively.
As for `NC(=O)[C@H]1CCCN1C(=O)[C@H](Cc1ccccc1)NC(=O)C[C@@H]1CCCN1C(=O)[C@@H](N)Cc1ccc(O)cc1` (H-Y[β3hP]F[dP]-NH2), the inhibition in assay [1] was 33.7%. Further, the pIC50 at Mu-type opioid receptor is 5.96.
On to `NC(=O)[C@H](Cc1ccccc1)NC(=O)[C@H](Cc1ccccc1)NS(=O)(=O)C[C@@H]1CCCN1C(=O)[C@@H](N)Cc1ccc(O)cc1`, for which the figures for the pIC50 (in assay [2]; at Mu-type opioid receptor) were 5.96 and 6.14, respectively.
For `NC(=O)[C@H]1CCCN1C(=O)[C@H](Cc1ccccc1)NC(=O)C[C@H]1CCCN1C(=O)[C@@H](N)Cc1ccc(O)cc1` (H-Y[d(β3hP)]F[dP]-NH2), in that order: 7.02 and 7.77.
For `NC(=O)[C@H](Cc1ccccc1)NC(=O)[C@H](Cc1ccccc1)NS(=O)(=O)[C@H]1CCN(C(=O)[C@@H](N)Cc2ccc(O)cc2)C1` the same measures were 6.28 and 6.59.
For `NC(=O)[C@H](Cc1ccccc1)NC(=O)[C@H](Cc1ccccc1)NS(=O)(=O)[C@@H]1CCN(C(=O)[C@@H](N)Cc2ccc(O)cc2)C1`, in that order: 6.41 and 6.66.
`NC(=O)[C@H](Cc1ccccc1)NC(=O)[C@H](Cc1ccccc1)NC(=O)C[C@H]1CCCN1C(=O)[C@@H](N)Cc1ccc(O)cc1`: the values for the pIC50 (in assay [2]; at Mu-type opioid receptor) were 5.72 and 6.38, respectively.
